Experimental data from ChEMBL document CHEMBL1137693, “Antiamoebic coumarins from the root bark of Adina cordifolia and their new thiosemicarbazone derivatives” (Eur J Med Chem, 2009).

Assay: Cytotoxicity against rat H9c2 cells assessed as cell viability at 3.125 to 200 ug/ml after 48 hrs by MTT assay
Format: cell-based
Settings: read-out: Activity
In short: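 Rat H9c2 cardiac myoblasts maintained in high-glucose DMEM with 10% heat-inactivated FBS and antibiotics at 37 °C, 5% CO₂. Subconfluent cells exposed 48 h to 3.125–200 μg/ml. MTT (5 mg/ml) added for 45 min at 37 °C; formazan dissolved in acid isopropanol, absorbance read at 570 nm (reference 655 nm). Viability relative to untreated controls; triplicate.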

Structure (SMILES)	viability at 48 h [%]
C/C(=N\NC(=S)N1CCC(Cc2ccccc2)CC1)c1c(O)ccc2ccc(=O)oc12	> 80
C/C(=N\NC(=S)NCc1ccccc1)c1c(O)ccc2ccc(=O)oc12	> 80
C/C(=N\NC(=S)NC12CC3CC(CC(C3)C1)C2)c1c(O)ccc2ccc(=O)oc12	> 80
